Hits are enriched below; roughly 4.9% of the tested compounds scored in any of these assays.
STAT3 blocker – STAT3 signaling inhibition | 190,000 compounds, 0.89% hits | U3A cells, IL-6 STAT3-luciferase reporter, luminescence; host cell line lacks STAT1 | inhibition, % at 5.5 µM;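 active means inhibition above the mean inhibition across all screened compounds plus 3 SD, cut at about 44% in these data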;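 further: 0% = DMSO only wells and 100% = 100 µM nifuroxazide control wells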
APP 5'UTR act – activates APP 5'UTR luciferase reporter | SH-SY5Y APP 5'UTR luciferase reporter, luminescence; zero percent = DMSO vehicle wells | 190,000 compounds, 1% hits | activation, % at 2 µM;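 active means activation above a set limit, based on mean plus 3 SD of controls, cut at about 140% in these data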
STAT3 act – increases IL-6 driven STAT3 reporter signal; U3A cells, IL-6 STAT3-luciferase reporter, luminescence; 100% = signal with IL-6 EC80 alone; activation (% of control), % at 5.6 µM; 190,000 compounds, 0.91% hits;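 active means activation above the screen-wide mean of compound activation plus 3 SD, cut at about 130% in these data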;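 further: 0% = background luminescence of wells with medium and substrate only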
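Material: STAT1-lacking human U3A cells, STAT3 luciferase reporter | Benchmarks: IL-6-only wells as 100% reference | Probe or stimulus: IL-6 (33 ng/mL) | Timing: Compound 1 h, then IL-6 6 h at 37 °C | Detection: Luminescence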
NF-kB neuron act – NF-kB expression increase, human neuronal cells. NF-kB reporter expression; active compounds read high. fold change at 12.5 µM. 190,000 compounds, 1.6% hits. AID 1239; in the data active means fold change above about 3.3
STAT1 activator – activators of IFN-gamma induced STAT1 signaling; activation (% of control), % at 5.5 µM; 200,000 compounds, 2.6% hits; NIH 3T3 STAT1-luciferase reporter, luminescence; 100% = IFN-gamma alone, no compound; AID 932;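 active means activation above the screen-wide mean activation plus 3 SD, cut at about 130% in these data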;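 further: raw ratio to IFN-gamma control signal so 100% means no change and 0% no light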
STAT1 inh – inhibitors of IFN-gamma induced STAT1 signaling; NIH 3T3 STAT1-luciferase reporter, luminescence; inhibition, % at 5.5 µM; 200,000 compounds, 0.35% hits; AID 920;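 active means inhibition above a set limit, the mean inhibition across all tested compounds plus 3 SD, cut at about 34% in these data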;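 further: 0% = IFN-gamma with DMSO and 100% = IFN-gamma with 300 µM nifuroxazide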
* = called active by the depositor; x = not tested or not shown.

SMILES | STAT3 blocker | APP 5'UTR act | STAT3 act | NF-kB neuron act | STAT1 activator | STAT1 inh
C/C(=N/NC(=O)c1ccoc1C)c1ccc(NC(=O)c2ccncc2)cc1 | -9.7 | 124.9 | 106.5 | 2.06 | 143.4* | -46.1
O=C(O)C(=O)/C(=C\c1ccc(Cl)cc1)c1ccc2ccccc2n1 | -45.1 | 85.8 | 147.1* | 1.12 | 130.1* | -34.4
CNC(=S)N/N=C(\C)c1ccc(N2CCOCC2)cc1 | 38.1 | 31.2 | 69.6 | 6.32* | 97.7 | 2.6
NC(N)=N/N=C/c1ccccc1OC(F)F | -0.4 | 14.3 | 107.3 | 1.07 | 92.1 | 7.2
COc1ccccc1Oc1ccc(N/C=C/C(=O)c2ccco2)cc1 | -4.4 | 71.8 | 103.3 | 5.21* | 143.1* | -46.0
COc1cc(/C=C(/C(=O)c2cccs2)c2nc3ccccc3[nH]2)ccc1O | -40.6 | 42.5 | 135.7* | 4.54* | 95.8 | 4.6
Nc1nnc(SCC(=O)c2ccc3ccccc3c2)s1 | -7.3 | 21.4 | 113.3 | 3.72* | 118.7 | -20.3
Cc1ccc(NC(=O)CN(C)C(=O)CSc2nnc(C(F)(F)F)n2C)cc1 | 1.6 | -11.6 | 103.7 | 1.12 | 107.2 | -10.4
Cn1c(Cc2ccccc2)nnc1SCC(=O)NCCc1ccccc1 | 2.9 | 7.0 | 105.3 | 0.95 | 96.5 | 1.8
CC(=O)Nc1ccc(N=Nc2c(C)[nH]n(C(N)=S)c2=O)cc1 | 4.6 | 5.2 | 103.4 | 1.52 | 126.0 | -27.4
FC(F)Oc1ccccc1/C=N/n1cnc2ccccc21 | -11.2 | 38.5 | 116.8 | 1.81 | 134.1* | -37.0
COc1cc(OC)c(NC(C)C(=O)N2CCCC2)cc1Cl (configuration not stated) | 14.8 | -12.5 | 91.4 | 0.98 | 106.3 | -10.3
Cc1cc(C(=O)CSc2nnnn2C)c(C)n1-c1cccc(F)c1 | 5.2 | 111.1 | 98.5 | 4.76* | 131.3* | -34.1
O=C(Nc1ccc([N+](=O)[O-])cc1)c1cc(-c2ccccn2)nc2c(Cl)cccc12 | 6.0 | 0.2 | 99.6 | 1.24 | 95.2 | 4.8
CCN(CC)c1ccc2cc(C(C)=O)c(=O)oc2c1 | -8.0 | 16.8 | 109.3 | 1.61 | 101.0 | -1.1
CC(=O)CSc1ccc(-c2nc3cc(C)c(C)cc3[nH]2)cn1 | 103.1* | 30.8 | 13.8 | 0.57 | 19.7 | 85.4*
COc1ccc(NC(=O)CCCSc2ccccc2)cc1 | 0.6 | 6.7 | 99.3 | 1.72 | 100.1 | 0.0
Cc1cc(C)nc(N2CCCC(CCC(=O)NCc3ccc(F)c(F)c3)C2)n1 (configuration not stated) | -0.4 | -0.4 | 104.2 | 0.91 | 99.8 | -1.4
Cc1ccccc1OCC(=O)Nc1nc2ccccc2[nH]1 | 32.4 | 114.5 | 77.4 | 2.11 | 136.3* | -42.1
CC(C)NC(=O)c1cc(-c2ccc(Br)cc2)on1 | 8.5 | 114.6 | 93.4 | 4.94* | 149.6* | -54.8
O=C(N/N=C\CCc1ccccc1)c1ccco1 | -9.1 | 43.1 | 108.3 | 1.19 | 133.7* | -37.6
COc1cc(/C=C2\CCc3ccccc3C2=O)cc(OC)c1OC | 9.6 | 6.9 | 95.5 | 3.07 | 94.8 | 5.8
O=C(Nc1nccs1)c1ccc2nccnc2c1 | 14.9 | 13.1 | 93.5 | 0.62 | 119.8 | -21.6
CCOC(=O)c1ccc(NC(=S)Nc2ccccn2)cc1 | 29.7 | 52.2 | 78.7 | 1.7 | 128.8* | -31.9
CC(=O)COc1ccc2c3c(c(=O)oc2c1)CCCC3 | 13.7 | -2.5 | 90.3 | 1.66 | 107.7 | -8.4
SMILES | STAT3 blocker | APP 5'UTR act | STAT3 act | NF-kB neuron act | STAT1 activator | STAT1 inh
O=C(NC(=S)Nc1ccccc1)c1ccc(Br)o1 | 2.5 | 71.5 | 101.8 | 1.94 | 138.4* | -44.0
COc1ccc2c(c1OC)C(=O)N1c3ccccc3C(=O)N(c3ccccc3)C21 (configuration not stated) | 49.0* | -8.2 | 61.4 | 0.28 | 51.4 | 52.8*
CCCc1nnc(SCC(=O)N2CCCC(C)C2)n1CCOC (configuration not stated) | 10.2 | 13.4 | 96.5 | 1.07 | 94.8 | 3.7
COc1ccc(-c2nnc3n2N=C(C)CS3)cc1 | 12.8 | -4.2 | 92.5 | 1.25 | 96.0 | 4.4
COc1ccc2nc(NC(=O)CSc3nnnn3C3CCCCC3)sc2c1 | 5.6 | -3.9 | 100.4 | 0.92 | 94.0 | 6.6
Cc1ccc(N=Nc2c(C)[nH]n(C(N)=S)c2=O)cc1C | -23.5 | 96.1 | 120.3 | 4.77* | 113.0 | -14.5
C(#Cc1ccccc1)Cn1nnc2ccccc21 | 13.7 | 42.1 | 92.9 | 1.83 | 133.6* | -36.7
CC(=O)c1sc(NC(=O)c2ccccc2)nc1-c1ccccc1 | 17.3 | 101.2 | 86.6 | 4.92* | 150.5* | -56.2
Cc1cc(C(=O)COC(=O)CCc2nc3ccccc3s2)c(C)n1C | 5.8 | 9.0 | 98.6 | 0.97 | 101.3 | -1.4
COc1ccc(C(=O)Nc2cc(Cl)ccc2OC(=O)c2ccc(OC)cc2)cc1 | 2.2 | 59.6 | 103.3 | 2.5 | 96.4 | 3.9
CCOC(=O)c1c(-c2ccc(OC)cc2)csc1/N=C/C1=C(O)CCCC1=O | 5.1 | -0.7 | 98.6 | 1.23 | 102.7 | -3.0
Cc1ccc(NC(=O)c2ccccc2)s1 | 38.9 | 159.7* | 71.0 | 6.63* | 116.3 | -17.8
CC(=O)c1cccc(NC(=O)c2cc3nc(C)cc(C)n3n2)c1 | -3.9 | 91.9 | 105.4 | 0.99 | 144.6* | -48.3
COc1ccc(/C=N/NC(=O)CSCC(=O)Nc2ccccc2)cc1OC | -5.9 | -8.5 | 105.0 | 1.13 | 106.8 | -7.5
O=C(Nc1ccc(F)cc1F)c1csc(-c2cccs2)n1 | -20.7 | 108.8 | 124.3 | 1.35 | 135.1* | -39.5
Nc1cc(-c2cccc(Br)c2)nn1Cc1ccccc1 | 8.8 | 16.4 | 95.7 | 1.35 | 109.2 | -10.4
C=CCOC(=O)C1=C[C@H](c2ccccc2)[C@@H](CCCO)[C@H](OCC)O1 | x | 10.9 | x | 1.01 | 86.9 | 15.5
CCOC(=O)N1CCN(C(=O)CSc2ccc3nnc(CCNC(=O)c4ccccc4)n3n2)CC1 | 9.0 | -0.9 | 98.9 | 0.91 | 98.4 | 0.4
Clc1ccc(-c2nc3nc4ccccc4nc3n2Cc2ccco2)cc1 | 4.4 | 50.8 | 100.5 | 3.74* | 127.4 | -30.1
COc1ccc(-c2nc3ccccc3s2)cc1 | 84.8* | 169.3* | 26.9 | 3.25 | 33.2 | 72.8*
CSC(=NC#N)N1CCN(c2ccc([N+](=O)[O-])cc2)CC1 | 8.0 | -13.6 | 102.3 | 1.11 | 86.2 | 13.3
O=C(/C=C/c1ccccc1)Nc1ncn[nH]1 | 23.1 | -10.7 | 88.6 | 0.74 | 83.9 | 17.9
CCOc1ccc2nc(NC(=O)Cc3cccs3)sc2c1 | -2.9 | 46.5 | 107.8 | 2.16 | 128.9* | -31.4
CCn1cnc2cc([N+](=O)[O-])ccc21 | 3.2 | 20.8 | 98.4 | 1.03 | 106.3 | -8.3
COc1ccccc1-n1c(-c2ccccc2)c[nH]c1=S | 0.8 | 3.6 | 99.2 | 1.06 | 106.8 | -7.2
CCOC(=O)c1c(NC(=O)CC(C)C)sc(C(C)=O)c1C | -2.3 | -14.2 | 105.1 | 5.92* | 90.0 | 7.8
c1ccc(Nc2nc3ccccc3o2)cc1 | -2.5 | 133.1 | 102.0 | 5.26* | 136.9* | -39.7
Cc1c(NS(=O)(=O)c2ccc(Cl)c(C(=O)OC(C)C(=O)NCc3ccco3)c2)c(=O)n(-c2ccccc2)n1C (configuration not stated) | -1.5 | -2.8 | 102.3 | 0.97 | 105.8 | -7.8

Source: PubChem
